Experimental data taken from ChEMBL document CHEMBL5678818, “Discovery of potent SOS1 inhibitors that block RAS activation via disruption of the RAS-SOS1 interaction” (Proc Natl Acad Sci U S A, 2019).
Where “and” joins values, the source holds several entries; their conditions need not be identical. Equal entries are not always repeated.

How the values were obtained:
[1] = molecular target: T1, cGMP-dependent protein kinase 2 (Homo sapiens) (UniProt Q13237); experiment: Inhibition of PRKG2 (unknown origin) assessed as residual activity at 1000 nM by KINOMEscan analysis relative to control
T1 sequence (whole entry): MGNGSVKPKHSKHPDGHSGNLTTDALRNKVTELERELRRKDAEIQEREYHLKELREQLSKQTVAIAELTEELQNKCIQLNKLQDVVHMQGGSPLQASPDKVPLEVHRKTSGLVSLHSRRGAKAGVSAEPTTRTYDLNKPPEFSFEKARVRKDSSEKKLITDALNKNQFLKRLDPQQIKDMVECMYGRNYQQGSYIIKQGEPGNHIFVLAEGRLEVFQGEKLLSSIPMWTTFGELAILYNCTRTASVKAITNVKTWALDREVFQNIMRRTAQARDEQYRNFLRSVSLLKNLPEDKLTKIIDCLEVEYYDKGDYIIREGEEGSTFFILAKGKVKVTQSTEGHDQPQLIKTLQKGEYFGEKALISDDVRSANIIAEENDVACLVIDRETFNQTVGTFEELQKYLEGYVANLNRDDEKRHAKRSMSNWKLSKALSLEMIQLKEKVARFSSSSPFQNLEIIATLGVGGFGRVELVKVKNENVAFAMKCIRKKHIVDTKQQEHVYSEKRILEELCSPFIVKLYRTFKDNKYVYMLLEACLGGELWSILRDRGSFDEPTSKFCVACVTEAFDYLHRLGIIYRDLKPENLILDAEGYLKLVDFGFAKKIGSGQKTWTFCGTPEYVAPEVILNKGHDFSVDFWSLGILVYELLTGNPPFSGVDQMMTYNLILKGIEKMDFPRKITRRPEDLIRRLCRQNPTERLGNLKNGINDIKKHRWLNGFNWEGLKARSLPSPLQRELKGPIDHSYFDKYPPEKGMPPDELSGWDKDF

[2] = molecular target: Receptor-interacting serine/threonine-protein kinase 2 (Homo sapiens) (UniProt O43353); experiment: Inhibition of RIPK2 (unknown origin) assessed as residual activity at 1000 nM by KINOMEscan analysis relative to control
Receptor-interacting serine/threonine-protein kinase 2 (Homo sapiens), sequence (O43353 whole entry): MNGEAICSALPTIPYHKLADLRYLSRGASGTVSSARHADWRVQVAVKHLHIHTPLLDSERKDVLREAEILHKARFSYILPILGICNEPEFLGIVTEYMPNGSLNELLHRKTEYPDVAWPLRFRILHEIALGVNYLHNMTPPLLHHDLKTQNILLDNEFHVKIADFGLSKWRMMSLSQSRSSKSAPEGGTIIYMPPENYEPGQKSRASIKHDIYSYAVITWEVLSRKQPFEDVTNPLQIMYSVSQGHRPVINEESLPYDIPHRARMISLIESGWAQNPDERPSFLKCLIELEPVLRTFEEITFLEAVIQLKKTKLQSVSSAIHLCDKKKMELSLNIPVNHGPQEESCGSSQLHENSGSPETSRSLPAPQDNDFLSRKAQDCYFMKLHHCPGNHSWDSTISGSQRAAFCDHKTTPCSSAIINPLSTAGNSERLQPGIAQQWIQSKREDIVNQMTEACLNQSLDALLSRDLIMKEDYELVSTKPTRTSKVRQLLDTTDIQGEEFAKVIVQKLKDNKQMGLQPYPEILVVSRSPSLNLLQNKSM

[3] = molecular target: T2, Calcium/calmodulin-dependent protein kinase type IV (Homo sapiens) (UniProt Q16566); experiment: Inhibition of CAMK4 (unknown origin) assessed as residual activity at 1000 nM by KINOMEscan analysis relative to control
T2 sequence (whole entry): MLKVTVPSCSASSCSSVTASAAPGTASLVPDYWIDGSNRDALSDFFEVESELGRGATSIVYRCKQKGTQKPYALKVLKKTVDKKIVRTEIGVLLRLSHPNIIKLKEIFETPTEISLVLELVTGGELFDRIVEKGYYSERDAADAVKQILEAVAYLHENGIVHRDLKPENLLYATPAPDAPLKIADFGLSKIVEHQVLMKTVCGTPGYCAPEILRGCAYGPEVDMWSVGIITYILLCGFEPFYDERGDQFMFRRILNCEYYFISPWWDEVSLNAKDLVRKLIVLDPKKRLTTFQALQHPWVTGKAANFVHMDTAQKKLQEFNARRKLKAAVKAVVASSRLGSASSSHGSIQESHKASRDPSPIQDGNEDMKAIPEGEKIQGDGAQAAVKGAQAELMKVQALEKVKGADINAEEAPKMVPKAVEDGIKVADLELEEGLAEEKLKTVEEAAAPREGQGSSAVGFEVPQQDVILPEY

[4] = molecular target: T3, Son of sevenless homolog 1 (Homo sapiens) (UniProt Q07889); experiment: Binding affinity to N-terminal His10-tagged wild-type recombinant human SOS1 catalytic domain (564 to 1049 residues) expressed in Escherichia coli assessed as change in enthalpy by ITC analysis
T3 sequence (whole entry): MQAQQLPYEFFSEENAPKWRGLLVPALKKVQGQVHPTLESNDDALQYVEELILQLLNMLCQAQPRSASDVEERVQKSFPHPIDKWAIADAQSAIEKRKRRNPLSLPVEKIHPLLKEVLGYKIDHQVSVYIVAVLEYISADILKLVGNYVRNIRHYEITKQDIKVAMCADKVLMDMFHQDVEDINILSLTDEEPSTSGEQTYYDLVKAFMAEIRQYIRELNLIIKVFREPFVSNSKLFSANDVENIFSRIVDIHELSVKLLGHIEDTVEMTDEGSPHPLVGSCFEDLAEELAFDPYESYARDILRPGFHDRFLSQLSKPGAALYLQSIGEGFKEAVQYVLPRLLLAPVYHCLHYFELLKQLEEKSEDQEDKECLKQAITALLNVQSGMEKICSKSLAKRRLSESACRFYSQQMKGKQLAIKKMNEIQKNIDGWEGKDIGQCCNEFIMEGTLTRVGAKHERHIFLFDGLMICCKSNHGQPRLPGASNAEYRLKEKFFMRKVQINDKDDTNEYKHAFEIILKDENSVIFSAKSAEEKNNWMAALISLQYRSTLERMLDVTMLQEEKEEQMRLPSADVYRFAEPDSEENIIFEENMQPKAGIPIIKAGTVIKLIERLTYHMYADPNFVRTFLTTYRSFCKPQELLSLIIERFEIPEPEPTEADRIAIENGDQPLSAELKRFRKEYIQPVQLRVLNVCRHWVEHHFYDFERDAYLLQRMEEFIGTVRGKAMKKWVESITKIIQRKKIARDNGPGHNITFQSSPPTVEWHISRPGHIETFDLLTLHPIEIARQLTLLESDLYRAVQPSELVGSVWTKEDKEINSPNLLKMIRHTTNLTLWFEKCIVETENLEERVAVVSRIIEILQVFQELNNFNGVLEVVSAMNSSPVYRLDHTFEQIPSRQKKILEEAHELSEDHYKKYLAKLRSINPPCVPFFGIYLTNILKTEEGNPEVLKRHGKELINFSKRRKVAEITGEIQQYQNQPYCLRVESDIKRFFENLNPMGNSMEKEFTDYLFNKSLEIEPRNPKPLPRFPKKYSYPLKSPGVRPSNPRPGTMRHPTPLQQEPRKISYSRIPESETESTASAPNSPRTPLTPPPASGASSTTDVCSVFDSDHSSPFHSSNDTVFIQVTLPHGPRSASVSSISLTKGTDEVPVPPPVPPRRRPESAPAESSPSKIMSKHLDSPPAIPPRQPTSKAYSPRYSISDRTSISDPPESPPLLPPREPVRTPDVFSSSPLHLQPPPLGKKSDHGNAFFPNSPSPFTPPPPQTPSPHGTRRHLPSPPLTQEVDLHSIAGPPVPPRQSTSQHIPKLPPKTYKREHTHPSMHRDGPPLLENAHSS
Procedure, shortened: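 SOS1cat was titrated into a solution of the test ligand. Integrated injection enthalpies were plotted against the protein-to-compound molar ratio and fitted to derive the thermodynamic binding parameters.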

Compound | Activity [1] [%] | Activity [2] [%] | Activity [3] [%] | deltaH [4]
COc1cc2nc(C)nc(N[C@H](C)c3cccc(-c4cn[nH]c4)c3)c2cc1OC | 98 | 73 | 92 | –
CNCc1ccccc1-c1csc([C@@H](C)Nc2nc(C)nc3cc(OC)c(OC)cc23)c1 [BAY-293] | – | – | – | -16.1 kcal/mol and -17.9 kcal/mol
COc1cc2ncnc(N[C@H](C)c3cccc4ccccc34)c2cc1OC | 91 | 99 | 100 | -14.1 kcal/mol
